Some of the results follow. Unmarked numbers belong to inactive results. The source made the active and inactive calls.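 Rule for the calls: active = fluorescence in ABCG2-expressing cells above the plate's control-well mean plus 3 SD (cut at about 15 in these data); inactive = the rest.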
Experiment: compound autofluorescence in ABCG2-expressing IgMXP3 cells, confirmation, artefact control for ABC transporter inhibitor project, cell-based, 488/530 nm, flow cytometry (AID 1480)
Details: compound autofluorescence 488/530 nm, at 6.6 µM, stronger effect = higher value
Method in brief: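 Material – ABCG2-expressing drug-resistant IgMXP3 cells · Detection – flow cytometry, FL1 green emission · Read-out – compound-well median cell fluorescence minus DMSO-well median fluorescence · Compound dosing – single dose, test compound at 6.6 µM final · Probe or stimulus – no JC-1 substrate · Timing – Cell–compound exposure 10 min, 25 °C, end-over-end rotation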

**Q.** For `C=CCn1c(SCCOc2ccc(OC)cc2)nnc1C(NC(=O)c1ccc(OC)cc1)C(C)C` (stereo not drawn), which fluorescence is on record?
**A.** 65.8 (active)

**Q.** For `Cc1cccc2cc(CN(Cc3cccs3)C(c3nnnn3C3CCCC3)C(C)C)c(=O)[nH]c12` (stereo not drawn), which fluorescence is on record?
**A.** -2.04

**Q.** For `COc1cccc(NC(=O)c2ccc(Cn3cc([N+](=O)[O-])cn3)o2)c1`, which fluorescence is on record?
**A.** 9.06

**Q.** With `Cc1ccc(-n2c(SCC(=O)Nc3ncc(Cl)cc3Cl)nc3ccccc32)cc1` as the compound, how does the fluorescence read?
**A.** -0.59

**Q.** Which fluorescence does the source give for `CCN1/C(=C/c2ccc3ccc(C)cc3[n+]2CC)Sc2ccccc21` here?
**A.** 228 (active)

**Q.** Which fluorescence does the source give for `C/C(=N\Nc1ncc(Cl)cc1Cl)c1ccc(S(=O)(=O)NCc2ccco2)cc1` here?
**A.** -1.09

**Q.** For `Cc1ccc(OCC(O)CN2CCN(CC(O)COc3ccc(C)cc3Cl)CC2)c(Cl)c1` (stereo not drawn), which fluorescence is on record?
**A.** 31.2 (active)

**Q.** With `COc1ccc(C)cc1NC(=O)C(Sc1ccccc1)c1ccccc1` (stereo not drawn) as the compound, how does the fluorescence read?
**A.** -1.74

**Q.** Which fluorescence does the source give for `CCOC(=O)c1sc(NC(=O)CSc2nnc(-c3ccco3)o2)c(C(=O)OCC)c1C` here?
**A.** 2.51

**Q.** For `O=C(Cc1c[nH]c2ccccc12)N/N=C/c1cccc(F)c1`, which fluorescence is on record?
**A.** -0.24

**Q.** With `CCOCC(=O)Nc1sc2c(c1C(=O)OCC)CCCC2` as the compound, how does the fluorescence read?
**A.** 3.96

**Q.** Which fluorescence does the source give for `COc1ccc(-n2c(C)cc(C(=O)COC(=O)c3cc(OC)c(OC)cc3NC(=O)c3cccs3)c2C)cc1` here?
**A.** 1.61

**Q.** Which fluorescence does the source give for `Cc1c(CCOC(=O)CC23CC4CC(CC(C)(C4)C2)C3)sc[n+]1Cc1ccc([N+](=O)[O-])cc1` here?
**A.** -1.69

— PubChem BioAssay AID1480 (NMMLSC, 2009)
